Sampled rows, rich in hits. Any-hit rate of the full collection: about 1.9%.
MBD2 DNA inh – inhibitors of human MBD2 binding to methylated oligonucleotide; Q9UBB5; TR-FRET; inhibition, % at 4.4 µM; 0.31% of 370,000 active; AID 686964; in the data active = inhibition above about 13%
Rin1-Abl PPI inh – inhibitors of human Rin1-Abl protein interaction; TR-FRET Rin1/Abl binding, biochemical; AID 588664; 0.4% of 360,000 active; inhibition, % at 7.35 µM; P00519+Q13671; in the data active = inhibition above about 5%, passing the limit was not always enough
LEDGF integ inh – blocks HIV-1 LEDGF/p75-dependent DNA integration. TR-FRET IN-LEDGF/p75 DNA integration, Eu/Cy5. inhibition, % at 3.7 µM. 0.64% of 370,000 active;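 active = inhibition above the screen-wide mean plus 3 SD, cut at about 13% in these data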;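 also: signal is the Cy5 over europium emission ratio at 671 and 618 nm; 0% = plate median of compound wells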
UHRF1 binding – blocks human UHRF1 binding to methylated DNA; inhibition, % at 4.4 µM; 0.75% of 370,000 active; UHRF1 binding to methylated oligo, TR-FRET; Q96T88; in the data active = inhibition above about 21%;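 also: UHRF1 SRA domain binding a hemimethylated CpG hairpin DNA probe; 0% = median of test compound wells and 100% = reference inhibitor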
Target sequence (Q96T88 whole entry, looked up, the tested form may be a part): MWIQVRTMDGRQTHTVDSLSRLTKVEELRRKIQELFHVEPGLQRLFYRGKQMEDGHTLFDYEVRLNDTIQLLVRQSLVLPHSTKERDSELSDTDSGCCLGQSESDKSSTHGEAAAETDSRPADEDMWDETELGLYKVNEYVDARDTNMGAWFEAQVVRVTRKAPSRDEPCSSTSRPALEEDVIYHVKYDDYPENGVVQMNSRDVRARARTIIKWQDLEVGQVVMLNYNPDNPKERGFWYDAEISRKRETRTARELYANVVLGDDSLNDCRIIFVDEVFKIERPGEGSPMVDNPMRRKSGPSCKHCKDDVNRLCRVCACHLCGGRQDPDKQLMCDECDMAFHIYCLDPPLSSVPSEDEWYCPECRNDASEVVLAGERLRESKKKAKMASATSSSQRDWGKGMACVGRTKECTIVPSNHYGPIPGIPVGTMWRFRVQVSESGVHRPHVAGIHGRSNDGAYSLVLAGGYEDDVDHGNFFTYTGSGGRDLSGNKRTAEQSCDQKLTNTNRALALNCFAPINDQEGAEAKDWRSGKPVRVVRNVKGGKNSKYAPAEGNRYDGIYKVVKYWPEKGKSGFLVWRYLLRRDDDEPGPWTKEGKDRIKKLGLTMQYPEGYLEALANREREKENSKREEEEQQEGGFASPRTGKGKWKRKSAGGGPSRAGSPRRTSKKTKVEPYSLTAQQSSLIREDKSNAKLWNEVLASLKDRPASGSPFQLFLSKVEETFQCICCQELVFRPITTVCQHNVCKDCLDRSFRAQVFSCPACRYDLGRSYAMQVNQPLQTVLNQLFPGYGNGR
TDP2 absorb – TDP2 (human) inhibition, absorbance primary screen. recombinant TDP2, T5PNP hydrolysis, p-nitrophenol absorbance 415 nm. 0.34% of 370,000 active. inhibition, % at 12.8 µM;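 active = inhibition above the mean of all tested compounds plus 3 SD, set per campaign, cut at about 25% in these data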;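 also: 0% = DMSO with enzyme and 100% = buffer with substrate but no TDP2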
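Evaluation: % inhibition relative to enzyme-containing and enzyme-free wells. Material: recombinant human TDP2. Benchmarks: enzyme-free and DMSO wells. Timing: enzyme reaction with compound for 2 h at 37 °C. Compound dosing: 12.8 µM only. Measured by: p-Nitrophenol epi absorbance. Reagent: T5PNP substrate at 5 mM, a TopII-DNA adduct mimic. Replication: single well per compound.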
* = called active by the depositor; . = not tested or not shown.

SMILES | MBD2 DNA inh | Rin1-Abl PPI inh | LEDGF integ inh | UHRF1 binding | TDP2 absorb
COc1cc(O)c2c(c1)OC(c1ccc(O)cc1)CC2=O (configuration not stated) | -4 | -2 | 7 | -3 | 6
Cc1c(NC(=O)CN2CCN(c3ccc(O)cc3)CC2)c(=O)n(-c2ccccc2)n1C | 0 | 2 | 3 | -3 | 1
CCOC(=O)c1cc2c(ccc3ccccc32)oc1=O | -5 | -4 | -3 | 29* | -6
Cc1ccc(-n2c(-c3nn(C)cc3Cl)n[nH]c2=S)cc1 | 3 | -2 | 1 | 21* | -8
COc1cccc(N2CC(=O)Nc3c(oc4nc(-c5ccccc5)cc(C)c34)C2=O)c1 | -2 | -2 | -5 | 45* | -20
Cn1c(SCC(=O)Nc2sccc2C#N)nnc1C1CC1 | 1 | 1 | 1 | 27* | -4
COc1cc(C2Nc3ccc4ncccc4c3C3=C2C(=O)CCC3)cc(OC)c1OC (configuration not stated) | -5 | -1 | 2 | -1 | -3
Clc1ccccc1Cc1noc(CN2CCN3CCCC3C2)n1 (configuration not stated) | 4 | -1 | 2 | 29* | -3
CC1CCCN(Cc2c(O)ccc3c2O/C(=C\c2ccco2)C3=O)C1 (configuration not stated) | 6 | 1 | 29* | 14 | 13
CC(=O)C1=C(O)C(=O)N(CCc2c[nH]c3ccccc23)C1c1ccc(C)cc1 (configuration not stated) | 1 | 0 | -1 | -4 | 7
C=CCN(c1ccc(C(=O)NCCN2CCOCC2)cc1)S(C)(=O)=O | -2 | 2 | 3 | 29* | 4
CCCc1nc2c(C)cc(Br)cn2c1Cc1ccccc1OC | 9 | . | 0 | 22* | -5
O=C1NCCCC2c3cc(O)c4ccccc4c3OC12N1CCCCC1 (configuration not stated) | -3 | . | 13 | 4 | 57*
COc1ccc(N2CCN(c3ccc4nnc(CCC(=O)Nc5ccc(C)cc5)n4n3)CC2)cc1 | 4 | -2 | 0 | 21* | 2
C[C@@H](NC(=O)c1ccc(C#Cc2cccc(F)c2)cn1)C(C)(C)O | 3 | . | -3 | 4 | 0
Cc1ccc(NC(=O)C2CC3CCC2C3)cc1 (configuration not stated) | 0 | . | 1 | -1 | -5
CCSc1nnc(NC(=O)c2ccccc2)s1 | -2 | 0 | 0 | -1 | -11
C[C@@]12CCC=C[C@H]1[C@H](c1ccc3ccccc3c1)N(Cc1ccccc1)C2=O | -1 | 2 | -1 | 38* | 7
Cc1ccc(S(=O)(=O)N2CCOCC2)cc1C(=O)OCC(=O)NC1CC1 | 4 | 5 | 2 | -1 | -5
COc1ccc2nc3cccc(OC)c3nc2c1 | -7 | -4 | -12 | -9 | 2
COCCCn1cc(CN(C)C2CN(Cc3cn(CCCOC)nn3)S(=O)(=O)C2)nn1 (configuration not stated) | 8 | . | 2 | 24* | 8
COC(=O)[C@]12C[C@H](CC(=O)N3CCOCC3)C(=O)N(Cc3ccc(Cl)cc3Cl)C1=C[C@H](C(C)(C)C)O[C@@H]2C | -7 | . | -2 | -2 | 0
O=C(O)c1ccccc1C(=O)c1cccs1 | 8 | 3 | 1 | 24* | -1
CCOc1ccc(OCCC(=O)N(CC)CC(=O)Nc2ccccc2OC)cc1 | -2 | 5 | 0 | 0 | 11
C[C@@H]1CN([C@H](C)CO)S(=O)(=O)c2ccc(Br)cc2O[C@H]1CN(C)C(=O)Nc1ccccc1 | 3 | 6 | -2 | 21* | -3
SMILES | MBD2 DNA inh | Rin1-Abl PPI inh | LEDGF integ inh | UHRF1 binding | TDP2 absorb
Cc1cc(C)c2nc3sc(=Cc4ccc(-c5ccccc5C(=O)O)o4)c(=O)n3c2c1 | 7 | -2 | 9 | 24* | -1
Cc1cccc(CN[C@@H]2CC[C@@]34CCCN3C(=O)CCC[C@H]4C2)c1 | 2 | . | -1 | -3 | 7
C=C(C)c1cccc(C(C)(C)NC(=O)N2CCCCC2CC)c1 (configuration not stated) | 7 | 0 | 3 | 22* | 7
CCOc1ccc(C(=O)NCC(C)C)cc1 | -4 | 1 | 2 | 0 | 3
Cc1ncc(CO)c2c1Oc1nc(-c3ccccc3)nc(SCC(=O)Nc3cccc(O)c3)c1C2 | 0 | 8 | 8 | -2 | 2
Cc1cccc(NC(=S)N(CCCN2CCOCC2)Cc2cn(C)c3ccccc23)c1 | 1 | 0 | 0 | 42* | -4
CCSc1nnc(NC(=O)c2ccccc2C)s1 | 0 | 0 | 1 | 24* | -6
Cc1nc(Cl)c(C(=O)NC(C)(C)C)c(C)c1Cl | 4 | -4 | -4 | 47* | 2
Cc1ccc(C(=O)NCCN(C)C)c(C)c1 | 7 | -1 | -3 | 4 | -6
O=C(Nc1ccccc1Br)c1ccc2nccnc2c1 | -5 | 1 | 5 | -6 | 12
CCCCCCCCCCCC(=O)N/N=C/c1ccco1 | 11 | -5 | 4 | 27* | -5
CC1(C)Oc2ccc(C(=O)NCCCN3CCCC3)cc2NC1=O | -6 | . | 6 | -2 | 0
COc1ccc2sc3cccc(NCCN(C)C)c3c(=O)c2c1 | 10 | -9 | -5 | -11 | 1
c1coc(-c2nc3c4ccccc4ccn3c2Cc2ccsc2)c1 | 7 | . | 5 | 22* | -8
CN(Cc1ccco1)C(=O)CN1C(=O)C2(OCCCO2)c2ccccc21 | -4 | . | 0 | -1 | 4
Cc1cc(-c2csc(NC(=O)c3ccc(C#N)cc3)n2)c(C)n1Cc1ccco1 | 22* | 3 | 68* | 57* | -4
O=C(c1cccs1)N1CCN(Cc2ccccn2)CC1 | 11 | -1 | 10 | 24* | 17
Nc1cc(=O)[nH]c(SCC(=O)NCCC2=CCCCC2)n1 | 0 | -1 | 3 | 0 | -2
CC(/C=N\NC(=O)CSc1nnc(-c2ccc(Br)cc2)n1-c1ccccc1)=C\c1ccco1 | 4 | . | 4 | -1 | 2
CC(C)C[C@@H](CNCC(=O)[C@H](CC(=O)O)NC(=O)c1[nH]cnc1C(=O)N[C@H](CN)CC(C)C)NC(=O)c1nc[nH]c1C(=O)N[C@@H](C)C(=O)O | 12 | 2 | -2 | 22* | 14
CCOC(=O)[C@]12CCCC3=C1N(CCC3)C(=O)[C@@H](CC(=O)NCc1ccc(C)o1)C2 | 1 | . | 2 | -4 | 3
CCc1ccccc1CNC(=O)C1CCC(CNS(=O)(=O)c2cccc3cccnc23)CC1 (configuration not stated) | -2 | . | 2 | -3 | -5
